pIC50: −log10 of the molar value. ≈ marks a conversion by molar mass, not a printed value.
What was measured:
[1] = test system: Trypanosoma brucei brucei; assay: WHO-TDR: Human African Trypanosomiasis (HAT); assay type: functional, organism-based; details: Squib-427
How it was run: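 Screening used a 10,000-compound diverse library supplied by Life Chemicals and filtered for drug-likeness and reactive groups. Whole bloodstream-form parasites of Trypanosoma brucei Squib 427 strain were assayed according to previously published standard procedures, with reference drugs as positive controls. The reported measure is IC50, reflecting antiparasitic potency.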

[2] = test system: Plasmodium falciparum K1; assay: WHO-TDR: Malaria; assay type: functional, organism-based, Homo sapiens; details: Erythrocyte
How it was run: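 This whole-organism screen covered 10,000 drug-likeness-filtered and reactive-group-filtered compounds from Life Chemicals. The target was the Plasmodium falciparum K1 strain in human red blood cells, and the readout was antiplasmodial IC50.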

[3] = test system: Onchocerca lienalis; assay: (§1) WHO-TDR: Onchocerciasis; assay type: functional; design: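 at 12.5 µM on microfilariae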
How it was run: (§2)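 Following previously published standard procedures, with reference drugs as positive controls, a diverse Life Chemicals library was tested on whole Onchocerca ochengi or Onchocerca lienalis microfilariae. The library held 10,000 compounds filtered for drug-likeness and reactive groups. Activity is recorded both as percent inhibition and as IC50.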

[4] = test system: Leishmania infantum; assay: WHO-TDR: Leishmaniasis; assay type: functional, organism-based, Mus musculus; details: Macrophage
How it was run: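 The screened collection came from Life Chemicals: 10,000 diverse compounds selected after filtering for drug-likeness and reactive groups. Each was tested in a whole-organism assay against Leishmania infantum MHOM/MA(BE)/67 amastigotes inside murine peritoneal macrophages, using previously published standard procedures and a reference drug as positive control. Results are IC50 values for antiparasitic potency.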

[5] = test system: Trypanosoma cruzi; assay: WHO-TDR: Chagas disease; assay type: functional, organism-based, Homo sapiens; details: MRC5
How it was run: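 Following previously published standard procedures, with a reference drug as positive control, a whole-organism assay was run on Trypanosoma cruzi Tulahuen CL2 beta-galactosidase strain amastigotes inside MRC-5SV2 human lung fibroblast host cells. The 10,000 compounds tested formed a diverse Life Chemicals library filtered for drug-likeness and reactive groups. Results are expressed as IC50 for antiparasitic potency.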

[6] = test system: Onchocerca lienalis; assay: as §1; assay type: functional, organism-based; how it was run: as §2
[7] = WHO-TDR: Cytotoxicity; assay type: toxicity, cell-based; details: human, MRC5 cells
[8] = test system: Schistosoma mansoni; assay: (§3) WHO-TDR: Schistosomiasis; assay type: functional; design: concentration or dose not given beside the values
How it was run: (§4)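 Activity appears as percent inhibition and as IC50. The underlying screen tested a diverse library of 10,000 compounds, supplied by Life Chemicals, on whole larval and/or adult worms of the Puerto Rican strain of Schistosoma mansoni.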

[9] = test system: Brugia malayi; assay: (§5) WHO-TDR: Lymphatic Filariasis; assay type: functional, organism-based;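 for % Inhibition: tested at 10 µM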
How it was run: (§6)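 Following previously published standard procedures, compounds were tested on whole Brugia malayi microfilariae, with reference drugs as positive controls. They came from a diverse Life Chemicals collection of 10,000 compounds filtered for drug-likeness and reactive groups. Results appear as percent inhibition and as IC50.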

[10] = test system: Brugia malayi; assay: as §5; assay type: functional; design: concentration or dose not given beside the values; how it was run: as §6
[11] = test system: Brugia malayi; assay: as §5; assay type: functional, organism-based; how it was run: as §6; remark: listed apart in the source
[12] = test system: Brugia malayi; assay: as §5; assay type: functional; design: concentration or dose not given beside the values; how it was run: as §6; remark: listed apart in the source
[13] = test system: Schistosoma mansoni; assay: as §3; assay type: functional, organism-based; how it was run: as §4

| SMILES | IC50 [1] | IC50 [2] | % Inhibition [3] | IC50 [4] | IC50 [5] | IC50 [6] | IC50 [7] | % Inhibition [8] | pIC50 [9] | % Inhibition [10] | pIC50 [11] | % Inhibition [12] | pIC50 [13] |
| --- | --- | --- | --- | --- | --- | --- | --- | --- | --- | --- | --- | --- | --- |
| O=C(Nc1nc(-c2ccccn2)cs1)c1ccc(Cl)s1 | 0.309 µg/mL (≈ 0.96 µM) | 0.564 µg/mL (≈ 1.75 µM) | 100% | 1.9 µg/mL (≈ 5.9 µM) | < 0.0965 µg/mL | 0.344 µg/mL (≈ 1.07 µM) | 4.39 µg/mL (≈ 13.6 µM) | – | – | – | – | – | – |
| CCOC(=O)c1ccc(NC(=O)CSc2nnc(NC(=O)C34CC5CC(CC(C5)C3)C4)s2)cc1 | > 15 µg/mL | > 15 µg/mL | 40% | > 15 µg/mL | > 15 µg/mL | – | > 15 µg/mL | 0% | 5.23 | 100% | 5.15 | 100% | – |
| Cc1ccc(S(=O)(=O)Nc2ccccc2C(=O)Nc2nc3c(s2)Cc2ccccc2-3)cc1 | 3.6 µg/mL (≈ 7.79 µM) | > 13.8 µg/mL | 0% | 4.48 µg/mL (≈ 9.71 µM) | 4.98 µg/mL (≈ 10.8 µM) | – | 2.51 µg/mL (≈ 5.44 µM) | 0% | – | 100% | 5.93 | 25% | – |
| CC(C)N1CCc2c(sc(NC(=O)c3cc4c(ccc5ccccc54)oc3=O)c2C(N)=O)C1 | 0.478 µg/mL (≈ 1.04 µM) | 0.572 µg/mL (≈ 1.24 µM) | -1% | 0.484 µg/mL (≈ 1.05 µM) | 0.149 µg/mL (≈ 0.323 µM) | – | 0.416 µg/mL (≈ 0.901 µM) | 0% | 6.28 | 100% | 6.28 | 100% | – |
| COc1ccc(C(=O)C[n+]2cc(-c3ccc(OC)cc3)n3c2CCCCC3)cc1 | 3.73 µg/mL | 0.505 µg/mL | 0% | 4.58 µg/mL | < 0.141 µg/mL | – | 0.572 µg/mL | 50% | – | 99% | 5.52 | 50% | – |
| COC(=O)c1c(NC(=O)c2cc3ccccc3oc2=O)sc2c1CCN(Cc1ccccc1)C2 | > 15.3 µg/mL | > 15.3 µg/mL | 0% | 4.96 µg/mL (≈ 10.5 µM) | 0.637 µg/mL (≈ 1.34 µM) | – | 8.92 µg/mL (≈ 18.8 µM) | 0% | – | 100% | 5.53 | 100% | – |
| Cc1cccc(-n2nc3c(c2NC(=O)Nc2cccc(Cl)c2)CSC3)c1 | > 11.5 µg/mL | > 11.5 µg/mL | 33.34% | 3.74 µg/mL (≈ 9.71 µM) | 9.48 µg/mL (≈ 24.6 µM) | – | > 11.5 µg/mL | 25% | 5.75 | 100% | 6.59 | 100% | – |
| CCn1nnc2c(N3CCN(C(c4ccccc4)c4ccccc4)CC3)ncnc21 | 3.83 µg/mL (≈ 9.6 µM) | > 12 µg/mL | 100% | > 12 µg/mL | 3.62 µg/mL (≈ 9.06 µM) | 1.48 µg/mL (≈ 3.7 µM) | > 12 µg/mL | 0% | – | – | – | 0% | – |
| O=C(COc1cccc2c1CCN(Cc1ccccc1F)C2=O)N1CCC(Cc2ccccc2)CC1 | 0.473 µg/mL (≈ 0.971 µM) | 4.54 µg/mL (≈ 9.33 µM) | 0% | 4.73 µg/mL (≈ 9.71 µM) | 0.557 µg/mL (≈ 1.14 µM) | – | 4.56 µg/mL (≈ 9.37 µM) | 0% | 5.29 | 100% | 5.31 | 100% | – |
| O=C(Nc1nc2c(s1)CSc1ccccc1-2)C1COc2ccccc2O1 (centres undefined) | 0.367 µg/mL (≈ 0.96 µM) | 4.75 µg/mL (≈ 12.4 µM) | 100% | 0.782 µg/mL (≈ 2.04 µM) | 0.502 µg/mL (≈ 1.31 µM) | 1.42 µg/mL (≈ 3.71 µM) | 2.62 µg/mL (≈ 6.86 µM) | 100% | – | 0% | – | 33.33% | – |
| CCOC(=O)N1CCc2c(sc(NC(=O)c3nc4ccccc4s3)c2C(N)=O)C1 | 4.18 µg/mL (≈ 9.71 µM) | 0.746 µg/mL (≈ 1.73 µM) | 100% | 4.18 µg/mL (≈ 9.71 µM) | 1.52 µg/mL (≈ 3.54 µM) | 1.75 µg/mL (≈ 4.06 µM) | 4.58 µg/mL (≈ 10.6 µM) | 100% | – | – | – | – | 5.17 |
| O=C(Nc1nnc(S)s1)c1cc(Br)ccc1Cl | > 10.5 µg/mL | > 10.5 µg/mL | 0% | > 10.5 µg/mL | > 10.5 µg/mL | – | > 10.5 µg/mL | 0% | – | 100% | 6.07 | 0% | – |
